Data taken from the EternaBench riboswitch data.

Tested on: MS2 coat protein
Assay: apparent Kd, MS2 coat protein; higher = weaker binding; RNA-MaP array; FMN 200 µM where present
How it was run: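 Each design was made on Illumina sequencing-chip clusters by stalled E. coli RNA polymerase and titrated with SNAP-549-labelled MS2 coat protein from 0.7 or 1.5 nM, doubling to 3 µM, in the absence and then the presence of constant ligand. The buffer was 100 mM Tris-HCl pH 7.5, 80 mM KCl, 4 mM MgCl2, BSA, DTT, yeast tRNA and Tween-20. The apparent Kd is the median of filtered per-cluster fits of binding curves, with green signal normalised to red-channel RNA signal and control-cluster median Fmax.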

[1] = designed as: OFF switch for flavin mononucleotide, no ligand
[2] = ligand present: flavin mononucleotide, designed as: OFF switch for flavin mononucleotide
[3] = designed as: ON switch for flavin mononucleotide, no ligand
[4] = ligand present: flavin mononucleotide, designed as: ON switch for flavin mononucleotide

UCUUGUGUUGAGGAUAUGCGCCGGCUCGCUGGCGCAGAAGGCGGCACAUGAGGAUCACCCAUGUCAGUUCGCGU
apparent Kd [1]: 326 nM | apparent Kd [2]: 78 nM

UCUUUACAUGAGGAUCACCCAUGUGAGGAUAUGGAUUCGCUGGCCGUAGCCAGUGGAUCCAGAAGGCGCAUGAU
apparent Kd [1]: 26.6 nM | apparent Kd [2]: 48 nM

UGAAAUCAUGUAGGAUAUGCAUGGCGAAGCUACGCAGAAGGACAUGAGGAUCACCCAUGUUAUAGCUACCCAGUUCGGUGGCAG
apparent Kd [1]: 46.2 nM | apparent Kd [2]: 174 nM

UGAAAUCAUGUAGGAUAUGCAUGGCGAAGCUACGCAGAAGGACAUGAGGAUCACCCAUGUUCGAGGGUCUGAGUACAGAUCCAA
apparent Kd [1]: 25.2 nM | apparent Kd [2]: 162 nM

UGAACAAUGUAGAAGGCCCAUAUUUAUAUAUAGGGAGGAUAUACAUGAGGAUCACCCAUGUAAAGAGCAAGAGGACUUGACAGA
apparent Kd [1]: 9.27 nM | apparent Kd [2]: 15.7 nM

UGAACGUUAGGAUAUACAUGAGGAUCACCCAUGUGUUAUGAGCAAUCAUCGAUAUGUUGUAGAAGGAACGCGCG
apparent Kd [1]: 24.9 nM | apparent Kd [2]: 26.3 nM

UGAACUAUGUAGAAGGCCCAUAUUUAUAUAUAGGGAGGAUAUACAUGAGGAUCACCCAUGUAAAGAGCAAGAGGACUUGUCAGA
apparent Kd [1]: 14.2 nM | apparent Kd [2]: 37.3 nM

UGAACUAUGUAGAAGGCCCUCAUUAAUAUGAAGGGAGGAUAUACAUGAGGAUCACCCAUGUGAAGAGCAAGAGGGUUUAACAGA
apparent Kd [1]: 89.1 nM | apparent Kd [2]: 479 nM

UGAACUUCAGAGAAGGUCGAAUCACAACGGUUCGAAGGAUAUCUGGAAACAUGAGGAUCACCCAUGUAACCGGGUGGAUGUCCU
apparent Kd [1]: 56.2 nM | apparent Kd [2]: 242 nM

UGAAGUGGCGACAUGAGGAUCACCCAUGUAUGGUAUUCAACCAGAAGGCAUGUUGAGGAAUUACAUGAGGAUAUGGGAGAUCUA
apparent Kd [3]: 314 nM | apparent Kd [4]: 121 nM

UGACAUAUAUAGAAGGGUAUGUGGGAAUUACAUGAGGAUCACCCAUGUUUUAUAGGAUAUGUAUAUAGUUUUUAAUCAAGUUUA
apparent Kd [1]: 35.1 nM | apparent Kd [2]: 26.9 nM

UGACCCAUGACAUGAGAUGACAUGAGGAUCACCCAUGUGUACAAGGAUAUGUUGGUCGACGAUCGGCAGAAGGUGUAAUGGGAU
apparent Kd [1]: 56.6 nM | apparent Kd [2]: 282 nM

UGACUGAAGCAAGGAUAUUGAAAAGUUAACGUACAAGAAGGUGCUGUUUAUGUCUCUUUACAUGAGGAUCACCCAUGUUUUUAU
apparent Kd [3]: 36.7 nM | apparent Kd [4]: 23.2 nM

UGAGAGUCAGGAUAUCGAAGGUAGUGGAGAGGAGUGUGGUACGAGAAGGGACAUGAGGAUCACCCAUGUAGGUG
apparent Kd [1]: 322 nM | apparent Kd [2]: 276 nM

UGAGCAUCAGGAUAUAUAUGGCGACCGUGAGGUCGAAGGUUACAUGAGGAUCACCCAUGUAGAAGGGAUGUUCU
apparent Kd [1]: 36.6 nM | apparent Kd [2]: 147 nM

UGAGCCUCGUGAGGAUAUACAUGAGGAUCACCCAUGUAAUAAAGUGAACGGAGGAAGCUCCGAAUGUAGAAGGCACGAGGCUCA
apparent Kd [1]: 60.1 nM | apparent Kd [2]: 372 nM

UGAGCCUCGUGAGGAUAUACAUGAGGAUCACCCAUGUAAUAAGAUCAACGGAGGAAACUCCGAAUGUAGAAGGCACGAGGCUCA
apparent Kd [1]: 40.9 nM | apparent Kd [2]: 393 nM

UGAGCGACCACAGGAUAUACUUAGGAAGACCGAGUAGAAGGGUGGAAGAGCGUGCAGUGACAUGAGGAUCACCCAUGUGGUUGU
apparent Kd [3]: 156 nM | apparent Kd [4]: 70.1 nM

UGAGUAGCGAAACAAUGCACAUGAGGAUCACCCAUGUCUACACAGGAUAUGCGACGCUCCAGUUAGCAGAAGGGUGAACUCAAA
apparent Kd [3]: 40.2 nM | apparent Kd [4]: 82.3 nM

UGAUACAUGAGGGUCUCCCAUGACAUGAGGAUCACCCAUGUGCAGGAUAUACGUGUGAUGGUAUAGUAGAAGGGCAGUCUAUGU
apparent Kd [1]: 102 nM | apparent Kd [2]: 133 nM

UGAUACUAAGAGAAGGUUCAAACUACAUAUUGCAUACAUGAGGAUCACCCAUGUUGGUGAAUAAGAAAGGAUAUUUUACUGUAU
apparent Kd [1]: 46.3 nM | apparent Kd [2]: 34.3 nM

UGAUAGCACAGAGGAUAUGCGUAGAGUUAUCACUACAUGAGGAUCACCCAUGUAGAAGGCUGUGCUAUCUAAGUCGGAAACGAC
apparent Kd [1]: 5.89 nM | apparent Kd [2]: 6.17 nM

UGAUAGGACACAGGAUAUACGUGCUAGAGAUACUAGCAAAAUUUCCUCACAUGAGGAUCACCCAUGUAGAAGGGUGUCCUAUCU
apparent Kd [1]: 10.3 nM | apparent Kd [2]: 135 nM

UGAUAGGACAGAGGAUAUACGUGCUGGUGAUACUAGCAAAGUAUCGUGACAUGAGGAUCACCCAUGUAGAAGGCUGUCCUAUCU
apparent Kd [1]: 81.1 nM | apparent Kd [2]: 27.3 nM

UGAUAGGACAGAGGAUAUGCGUGCUGGUGAUACUAGCAAAGUAUCGUGACAUGAGGAUCACCCAUGUAGAAGGCUGUCCUAUCU
apparent Kd [1]: 28 nM | apparent Kd [2]: 68.4 nM

UGAUAGGAUAAAGGAUAUACGUGCUAGAGAUACUAGCAAAAUUUCCUCACAUGAGGAUCACCCAUGUAGAAGGUUAACCUAUCU
apparent Kd [1]: 14.7 nM | apparent Kd [2]: 57.1 nM

UGAUCGAGAGAUCUUAGAUUCUGGUAGGAUAUACAUUAUGAAAACUUUACAUGAGGAUCACCCAUGUAGAAGGACUAGAGUCUA
apparent Kd [1]: 7.74 nM | apparent Kd [2]: 9.74 nM

UGAUCGAGAGAUCUUAGAUUCUGGUAGGAUAUACAUUAUGUUUGAAAUACAUGAGGAUCACCCAUGUAGAAGGACUAGAGUCUA
apparent Kd [1]: 6.71 nM | apparent Kd [2]: 11.7 nM

UGAUCUCGGGUUAGGAUAUACUGACAACAUAGACAGUAGAAGGAACAUGAGGAUCACCCAUGUGCAUUAACCAU
apparent Kd [1]: 25.1 nM | apparent Kd [2]: 59.3 nM

UGAUUACGAGGAUAUACAUGAGGAUCACCCAUGUAGUCAGGGCCCAUACUCCGAGCAUGUAGAAGGCGUUGUCU
apparent Kd [1]: 32.7 nM | apparent Kd [2]: 48.8 nM

UGCAUUACUUAGAAGGGAUAUAUAUAAUUUUAAUCAGGAUAUAGAUACAAUACAACAUGAGGACAUGAGGAUCACCCAUGUAUU
apparent Kd [3]: 19.9 nM | apparent Kd [4]: 14 nM

UGCCUUAGAGGAUAUACAUUGAAUUUGAUUCAUGUAAAACUACAUGAGGAUCACCCAUGUAGAAGGCUAGGGCU
apparent Kd [1]: 19.1 nM | apparent Kd [2]: 37.1 nM

UGCGAACAGGCUAACAUGAGGAUCACCCAUGUGGACUCAUGGUAGGAUAUCGGGAAGGAGGAAACCGAGAAGGGCCGGUGAGCA
apparent Kd [3]: 133 nM | apparent Kd [4]: 77.5 nM

UGCGAACAGGCUAACAUGAGGAUCACCCAUGUGGACUCAUGGUAGGAUAUCGGGAAGGAGGAAACCGAGAAGGGCCGGUGAGCC
apparent Kd [3]: 848 nM | apparent Kd [4]: 372 nM

UGCGCUCGGGUGAGGAUAUUAGGACUACAAUUGUAUGAGAAGGCACAUGAGGAUCACCCAUGUGGGUGAGCGCC
apparent Kd [1]: 922 nM | apparent Kd [2]: 420 nM

UGCGGUAGAGGAUAUACAUUGAAUUUGAUUCAUGUAAAACUACAUGAGGAUCACCCAUGUAGAAGGCUAUCGCU
apparent Kd [1]: 17.4 nM | apparent Kd [2]: 36.1 nM

UGCGGUAGAGGAUAUACGUAGAACUAGGUUCAUGUAAAACUACAUGAGGAUCACCCAUGUAGAAGGCUAUCGCU
apparent Kd [1]: 17 nM | apparent Kd [2]: 22.4 nM

UGCUACGGAGGAUAUACAUGAGGAUCACCCAUGUGAUAUAUUAUGCCGAGAGGCUAGUGUAGAAGGCCGUAGCU
apparent Kd [1]: 67 nM | apparent Kd [2]: 576 nM

UGCUACGUUUCGUAGCAGUGUCAUCGAGAAGGCCCUGACAUGAGGAUCACCCAUGUUGUUACAUGGGAGGAUAUCGAUGAUACU
apparent Kd [3]: 12.4 nM | apparent Kd [4]: 5.09 nM

UGGACCAGUACAGGAUAUGGUGACGCACAUGAGGAUCACCCAUGUCCGCAGCGUGCUCAGCACGCCCAGAAGGGUACUGAUUCG
apparent Kd [3]: 718 nM | apparent Kd [4]: 76.4 nM

UGGAUGGUAUGAGGAUAUGCGCGCGACACGCGCGCAGAAGGCAUGUCAAUAGACAUGAGGAUCACCCAUGUAUUAUCCAUCCAA
apparent Kd [3]: 201 nM | apparent Kd [4]: 14.8 nM

UGGCACCGAGGAUAUACAUGAGGAUCACCCAUGUUCGGAAAGCAUACGGUGGCUUGCUGUAGAAGGCGGGCCAC
apparent Kd [1]: 16.2 nM | apparent Kd [2]: 13 nM

UGGCUACAUGAGGAUCACCCAUGUCAGGAUAUGCCGUCGGCUUGCGUUCGUCGUUUGGGUAGAAGGGACUGCGG
apparent Kd [1]: 83.1 nM | apparent Kd [2]: 91.5 nM

UGGCUGAGUCGAGGAUAUGAUCUUCAUAUAAUAACAUGAGGAUCACCCAUGUAUAAUUACAUGGAUCAGAAGGCGACUCAGCCA
apparent Kd [4]: 38.1 nM

UGGGAUGGCUAGAAGGCUCCGUAAACUACAGGGAGAGGAUAUGGCACAUGAGGAUCACCCAUGUGUACCUGUAGGUGAUCCACA
apparent Kd [1]: 19 nM | apparent Kd [2]: 90.8 nM

UGGGAUGGCUAGAAGGCUCCUUAUACUACAGGGAGAGGAUAUGGCACAUGAGGAUCACCCAUGUGUACCUGUAGGUGAUCCACA
apparent Kd [1]: 113 nM | apparent Kd [2]: 108 nM

UGGUACAUCAUAGGAUAUCGUGUGUAAACAUGAGGAUCACCCAUGUCAUACGAGAGUAUGUAGAUCGAGAAGGAUGAUGUACCU
apparent Kd [3]: 18.1 nM | apparent Kd [4]: 16.1 nM

UGGUACUAGGGAGGAUAUGGAAAGAUACAUGAGGAUCACCCAUGUUUAAGAAUGCCGAGAGGCAACUAGAAGGCCCUAGUACCU
apparent Kd [3]: 11.1 nM | apparent Kd [4]: 5.29 nM

UGGUACUAGGGAGGAUAUGGGAAGAUACAUGAGGAUCACCCAUGUUUAAGAAUGCCAAGAGGCAACUAGAAGGCCCUAGUACCU
apparent Kd [3]: 384 nM | apparent Kd [4]: 17.8 nM

UGGUACUAGGGAGGAUAUGGGAAGAUACAUGAGGAUCACCCAUGUUUAAGAAUGCCGAGAGGCAACUAGAAGGCCCUAGUACCC
apparent Kd [3]: 430 nM | apparent Kd [4]: 19.1 nM

UGGUACUAGGGAGGAUAUGGGAAGAUACAUGAGGAUCACCCAUGUUUAAGAAUGCCGAGAGGCAACUAGAAGGCCCUAGUCCCU
apparent Kd [3]: 317 nM | apparent Kd [4]: 19.1 nM

UGGUACUAGGGAGGAUAUGGGAAGAUACAUGAGGAUCACCCAUGUUUAAGAAUGCCGAGAGGCAACUAGAAGGCCUUAGUACCU
apparent Kd [3]: 504 nM | apparent Kd [4]: 20.8 nM

UGGUACUAGGGAGGAUAUGGGAAGAUACAUGAGGAUCACCCAUGUUUAAGAAUGCCGAGAGGGAACUAGAAGGCCCUAGUACCU
apparent Kd [4]: 14.5 nM

UGGUACUAGGGAGGAUAUGGGAAGAUACAUGAGGAUCACCCAUGUUUAAUAAUGCCGAGAGGCAACUAGAAGGCCCUAGUACCU
apparent Kd [3]: 253 nM | apparent Kd [4]: 13.9 nM

UGGUACUAGGGAGGAUAUGGGAAGAUACAUGAGGAUCACCCAUGUUUAGGAAUGCCGAGAGGCAACUAGAAGGCCCUAGUACCU
apparent Kd [3]: 832 nM | apparent Kd [4]: 46.1 nM
